The values that follow come from paper PMC3773219 (Biochemistry, 2013).

One data set has as its system protein kinases. To be noted: cited from earlier work.
In the next data set the target is Pim1 (Homo sapiens, UniProt P11309). The data set can be described thus: Enzyme coupled kinase assay, Pim1. It is filed as biochemical. To be noted: for reduction of Pim1 activity: relative to consensus peptide 2 (kcat/KM). The method, boiled down: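 His6-tagged human Pim1 was expressed in E. coli and purified on Ni-NTA. It was treated with alkaline phosphatase, and phospho and non-phospho forms were separated on Q-Sepharose. The coupled PK/LDH assay ran at room temperature with 20 mM MgCl2, 100 mM Tris pH 7.4, 1 mM ATP, 1 mM PEP, 0.2 mM NADH and 0–2400 μM peptide or PTP-PEST catalytic domain (aa 5–300). It was started with 40–1200 nM Pim1, read at A340, and initial rates were fitted for kcat, KM and/or kcat/KM.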
Pim1, sequence (P11309 whole entry, the tested form may be a part): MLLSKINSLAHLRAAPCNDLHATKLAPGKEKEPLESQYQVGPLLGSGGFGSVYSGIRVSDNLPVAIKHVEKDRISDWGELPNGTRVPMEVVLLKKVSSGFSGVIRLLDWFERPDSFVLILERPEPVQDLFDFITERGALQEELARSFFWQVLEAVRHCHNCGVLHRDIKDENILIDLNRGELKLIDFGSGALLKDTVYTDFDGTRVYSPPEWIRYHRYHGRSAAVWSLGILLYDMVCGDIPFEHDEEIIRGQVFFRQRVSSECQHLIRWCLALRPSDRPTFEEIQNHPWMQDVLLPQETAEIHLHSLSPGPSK

Another data set deals with GST-Csk (Homo sapiens, UniProt P41240). The data set can be described thus: Enzyme coupled kinase assay, GST-Csk. It is filed as biochemical. To be noted: kcat/KM with GST-Csk relative to peptide 16. The essentials:
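GST-tagged wild-type human Csk was expressed in E. coli DH5α and purified on glutathione-Sepharose. The pyruvate kinase/lactate dehydrogenase coupled assay ran at room temperature in 100 mM Tris pH 7.4 with 5 mM MnCl2, 5 mM NaCl, 5 mM KCl, 10 mM DTT, 1 mM ATP, 1 mM PEP, 0.2 mM NADH and 0–2400 μM peptide. It was started with 1–3 μM GST-Csk and A340 followed continuously. Initial rates (<2 min) were fitted to Michaelis-Menten or V = kcat[E][S]/KM.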

The next data set relates to native Csk. To be noted: cited from earlier work.
A further data set addresses T1, MKK6 (Homo sapiens, UniProt P52564, S207E/T211E).
T1 sequence (P52564 1-334 S207E/T211E): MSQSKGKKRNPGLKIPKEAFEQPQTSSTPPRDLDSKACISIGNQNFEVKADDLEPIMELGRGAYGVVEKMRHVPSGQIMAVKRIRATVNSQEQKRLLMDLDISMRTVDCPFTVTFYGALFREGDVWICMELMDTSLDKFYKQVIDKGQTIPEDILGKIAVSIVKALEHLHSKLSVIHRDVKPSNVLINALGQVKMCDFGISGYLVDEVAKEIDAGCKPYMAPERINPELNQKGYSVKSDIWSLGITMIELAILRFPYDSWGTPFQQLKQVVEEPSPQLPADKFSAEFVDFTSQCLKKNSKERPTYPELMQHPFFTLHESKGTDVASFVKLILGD
The data set can be described thus: Kinase assay by HPLC, MKK6. It is filed as biochemical. To be noted: peptide as MKK6 substrate.

GST-Csk, sequence (P41240 whole entry): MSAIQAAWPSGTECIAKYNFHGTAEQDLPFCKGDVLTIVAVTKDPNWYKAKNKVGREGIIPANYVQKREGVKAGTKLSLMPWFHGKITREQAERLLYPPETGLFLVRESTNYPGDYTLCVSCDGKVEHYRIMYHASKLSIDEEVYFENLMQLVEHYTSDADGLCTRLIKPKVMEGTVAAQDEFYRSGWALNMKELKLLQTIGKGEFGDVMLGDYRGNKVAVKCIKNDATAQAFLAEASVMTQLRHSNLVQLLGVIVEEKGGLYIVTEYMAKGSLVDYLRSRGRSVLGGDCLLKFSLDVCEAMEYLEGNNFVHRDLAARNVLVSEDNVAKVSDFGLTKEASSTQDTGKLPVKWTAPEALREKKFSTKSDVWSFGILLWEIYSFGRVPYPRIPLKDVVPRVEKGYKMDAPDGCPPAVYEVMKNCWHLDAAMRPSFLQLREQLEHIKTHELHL

For the molecule `Nc1ncnc2c1ncn2[C@@H]1O[C@H](COP(=O)(O)OP(=O)(O)OP(O)(O)=S)[C@@H](O)[C@H]1O` [[γ-S]ATP, adenosine 5′-O-(3-thio)triphosphate], the “decrease of catalytic activity of kinases on substitution of [γ-S]ATP for ATP” value in the data set with protein kinases was 15–30 fold.
Take AYAHPTGMYY [Peptide 5]: the “effect of substitution on Pim1 activity” value at Pim1 (relative to consensus peptide 2) is recorded as “abolished the Pim1 activity”.
For Ac-DDEPIYAELADIT-NH2 [Peptide 23], the “more active than the previous consensus peptide (16)” value at GST-Csk came to 11 fold.
For orientation: kcat/KM means the second-order rate constant that governs catalysis at low substrate concentration. In the case of “Ac-KKKKEEIYFFF-NH2 [Peptide 16, reference compound]”, the kcat/KM with native Csk (native Csk, previously reported) was 6050 M⁻¹ s⁻¹.
As usually defined, the Km is the concentration of substrate that gives half-maximal velocity. Consider Ac-RRRYEILPTWNVY-NH2 [Peptide 13], for which the Km at MKK6 was > 500 µM.
As to Lck: Csk protein substrate, in the data set on native Csk (protein substrates of Csk), the “kcat/KM of Csk protein substrates” value is 200000 M⁻¹ s⁻¹.
As for RYRDPTGMYY [Peptide 6], the “reduction of Pim1 activity” value at Pim1 is recorded as 620 fold.
On the same count and under the same terms, the value for RYRHPTPMYY [Peptide 7] was 62 fold.

B1: PTP-PEST: non-receptor protein tyrosine phosphatase; recombinant catalytic domain of human PTP-PEST (amino acids 5–300) (protein, UniProt Q05209 5-300, looked up, fragment)
chain: EILRKFIQRVQAMKSPDHNGEDNFARDFMRLRRLSTKYRTEKIYPTATGEKEENVKKNRYKDILPFDHSRVKLTLKTPSQDSDYINANFIKGVYGPKAYVATQGPLANTVIDFWRMIWEYNVVIIVMACREFEMGRKKCERYWPLYGEDPITFAPFKISCEDEQARTDYFIRTLLLEFQNESRRLYQFHYVNWPDHDVPSSFDSILDMISLMRKYQEHEDVPICIHCSAGCGRTGAICAIDYTWNLLKAGKIPEEFNVFNLIQEMRTQRHSAVQTKEQYELVHRAIAQLFEKQLQL
modifications: catalytic domain GST tag
For B1, the kcat/KM with Pim1 (recombinant PTP-PEST protein as Pim1 substrate, enzyme-coupled assay) came out at 34000 M⁻¹ s⁻¹.
